This is an account of results in ChEMBL document CHEMBL1138155, “A lactosylated steroid contributes in vivo therapeutic benefits in experimental models of mouse lymphoma and human glioblastoma” (J Med Chem, 2006).

Series [1] has as its system U373 MG. As to the kind of experiment: Antimigratory activity against human U373 glioblastoma cell line at 100nM after 22h. The format is functional, U-373MG ATCC. In outline: (§1)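 Computer-assisted videomicroscopy tracking of living cultured cells, one image every 4 min over 24 h; migration scored as maximum relative distance from origin (MRDO) per cell, read at 12 or 22 h with compound at 100 nM or without (control). Control normalized to 0%. Triplicate analyses, 121–184 cells per condition; mean ± standard error.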

Series [2] has as its system A549. As to the kind of experiment: Cytotoxicity against human A549 NSCLC cell line. The format is functional, cell-based. In outline: (§2)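 Colorimetric MTT assay on cultured human cancer cells after 3 days of continuous drug exposure. IC50 is the concentration that reduces overall cell-population growth by 50% relative to untreated cells.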
The subject of a further series is MCF7. As to the kind of experiment: Cytotoxicity against human MCF7 breast cancer cell line. The format is functional, cell-based. In outline:
as §2

The test system of series [3] is A549. As to the kind of experiment: Antimigratory activity against human A549 NSCLC cell line at 100 nM after 12h. The format is functional. Particulars: A549, 12 h. An outline of the steps:
as §1

In series [4] the test system is A549. As to the kind of experiment: Antimigratory activity against human A549 NSCLC cell line at 100 nM after 22h. The format is functional. Particulars: A549, 22 h. In outline:
as §1

The next series has as its system Mus musculus. As to the kind of experiment: Toxicity in mice at 160 mg/kg, ip 28 days post dose. Further details: dose 160 mg/kg, route intraperitoneal. Particulars: in vivo, 672 h. The format is organism-based. In outline: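 Healthy, non-tumor-grafted mice received a single acute ip dose of 160 mg/kg. Body weight and survival were recorded over at least 28 days after dosing to detect toxic effects.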

Another series relates to Hs 683. As to the kind of experiment: Cytotoxicity against human Hs683 cancer cell line. The format is functional, cell-based. In outline: as §2
Series [5] deals with U373 MG. As to the kind of experiment: Cytotoxicity against human U373 glioblastoma cell line. The format is functional, cell-based, U-373MG ATCC. An outline of the steps: as §2
The subject of the next series is HCT-15. As to the kind of experiment: Cytotoxicity against human HCT15 colon cancer cell line. The format is functional, cell-based. An outline of the steps:
as §2

For series [6], the system named is PC-3. As to the kind of experiment: Cytotoxicity against human PC3 prostate cancer cell line. The format is functional, cell-based. In outline:
as §2

The test system of series [7] is PC-3. As to the kind of experiment: Antimigratory activity against human PC3 prostate cancer cell line at 100 nM after 12h. The format is functional. Particulars: PC-3, 12 h. In outline: as §1
Series [8] deals with PC-3. As to the kind of experiment: Antimigratory activity against human PC3 prostate cancer cell line at 100 nM after 22h. The format is functional. To be noted: PC-3, 22 h. In outline: as §1
For series [9], the system named is U373 MG. As to the kind of experiment: Antimigratory activity against human U373 glioblastoma cell line at 100 nM after 12h. The format is functional, U-373MG ATCC. An outline of the steps:
as §1

As usually defined, the inhibition is the relative decrease from the control value, in per cent. What is called IC50 is the midpoint of a concentration-inhibition curve. Read a low IC50 as higher potency.

For the molecule `COc1ccc(OC)c([C@@H]2C[C@H]3[C@@H]4CC=C5C[C@@H](O[C@@H]6O[C@H](CO)[C@H](O)[C@H](O)[C@H]6O)CC[C@]5(C)[C@H]4CC[C@]3(C)[C@H]2C(C)=O)c1`, the inhibition at 0.1 µM in the series with U373 MG [1] was 1%; in the series on A549 [3], 2%; in the series on A549 [4], 4%; with PC-3 [7] it was 7%; in the series with PC-3 [8], -8%; in the series on U373 MG [9] it was 8%. Further, the IC50 in the series on A549 [2], in the series on MCF7, in the series on Hs 683, in the series on U373 MG [5], in the series on HCT-15 and in the series with PC-3 [6] was greater than 10 µM in each case. Also, the Activity result in the series with Mus musculus was “Non-toxic”.
`COc1ccc(OC)c([C@@H]2C[C@H]3[C@@H]4CC=C5C[C@@H](O[C@@H]6O[C@H](CO)[C@@H](O[C@@H]7O[C@H](CO)[C@@H](O)[C@H](O)[C@H]7O)[C@H](O)[C@H]6O)CC[C@]5(C)[C@H]4CC[C@]3(C)[C@H]2C(C)=O)c1`: the inhibition at 0.1 µM was -9% in the series with U373 MG [1]; -30% in the series on A549 [3]; -34% in the series with A549 [4]; 13% with PC-3 [7]; -7% with PC-3 [8]; 8% with U373 MG [9]. The IC50 in the series with A549 [2], in the series with MCF7, in the series with Hs 683, in the series on U373 MG [5], in the series with HCT-15 and in the series with PC-3 [6] was greater than 10 µM each time. In addition, the Activity entry with Mus musculus was “Non-toxic”.
Regarding `COc1ccc(OC)c([C@@H]2C[C@H]3[C@@H]4CC=C5C[C@@H](O[C@@H]6O[C@H](CO)[C@@H](O)[C@H](O)[C@@H]6O)CC[C@]5(C)[C@H]4CC[C@]3(C)[C@H]2C(C)=O)c1`, the inhibition at 0.1 µM with U373 MG [1] is -4%; in the series on A549 [3] it was 20%; in the series on A549 [4], 1%; in the series on PC-3 [7], 2%; with PC-3 [8], -1%; in the series with U373 MG [9], 2%. For the same molecule, the IC50 in the series with A549 [2], with MCF7, with Hs 683, in the series on U373 MG [5], in the series with HCT-15 and in the series on PC-3 [6] was greater than 10 µM each time. Moreover, in the series on Mus musculus, the Activity entry is “Non-toxic”.
As to `COc1ccc(OC)c([C@@H]2C[C@H]3[C@@H]4CC=C5C[C@@H](O[C@@H]6O[C@H](CO)[C@@H](O)[C@H](O)[C@H]6O)CC[C@]5(C)[C@H]4CC[C@]3(C)[C@H]2C(C)=O)c1`, the inhibition at 0.1 µM was -8% in the series with U373 MG [1]; 2% with A549 [3]; 9% in the series with A549 [4]; 2% in the series with PC-3 [7]; 6% with PC-3 [8]; -6% in the series on U373 MG [9]. Also, the half-maximal inhibitory concentration (IC50) with A549 [2], in the series with MCF7, in the series on Hs 683, in the series with U373 MG [5], with HCT-15 and in the series with PC-3 [6] was greater than 10 µM each time. In addition, the Activity entry in the series on Mus musculus is reported as “Non-toxic”.
In the case of `COc1ccc(OC)c([C@@H]2C[C@H]3[C@@H]4CC=C5C[C@@H](O[C@H]6O[C@@H](C)[C@@H](O)[C@@H](O)[C@@H]6O)CC[C@]5(C)[C@H]4CC[C@]3(C)[C@H]2C(C)=O)c1`, the inhibition at 0.1 µM with U373 MG [1] was -38%; with A549 [3], -8%; in the series with A549 [4], -8%; in the series with PC-3 [7] it was -23%; in the series with PC-3 [8] it was -15%; in the series on U373 MG [9], -25%. In addition, the IC50 in the series with A549 [2], in the series with MCF7, in the series with Hs 683, in the series on U373 MG [5], with HCT-15 and in the series with PC-3 [6] was greater than 10 µM each time. Also, the Activity result in the series on Mus musculus is “Non-toxic”.
